Source: PubChem
Hsp70 act – Hsp70 transcriptional activation, primary screen. actives 0.04% (n = 200,000). HeLa Hsp70 promoter luciferase reporter, luminescence; scaled: vehicle 0, proteasome-inhibitor control 100%. activation, % at 10 µM;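 active = activation above the mean across all tested compounds plus 3 SD, cutoff set per campaign, cut at about 5.5% in these data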;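 also: 100% = MG132 at 30 µM as the positive control and 0% = DMSO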
ABHD5-PLIN5 inh – blocks binding of human ABHD5 to perilipin-5; Split G. princeps luciferase complementation, luminescence, 4 h; actives 0.78% (n = 360,000); inhibition, % at 4 µM; Q00G26+Q8WTS1; AID 602281;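 active = inhibition above the mean inhibition across every tested compound plus 3 SD, cut at about 22% in these data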;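 also: 0% = DMSO only wells and the 100% control is not disclosed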
Target sequence (Q00G26 whole entry, looked up): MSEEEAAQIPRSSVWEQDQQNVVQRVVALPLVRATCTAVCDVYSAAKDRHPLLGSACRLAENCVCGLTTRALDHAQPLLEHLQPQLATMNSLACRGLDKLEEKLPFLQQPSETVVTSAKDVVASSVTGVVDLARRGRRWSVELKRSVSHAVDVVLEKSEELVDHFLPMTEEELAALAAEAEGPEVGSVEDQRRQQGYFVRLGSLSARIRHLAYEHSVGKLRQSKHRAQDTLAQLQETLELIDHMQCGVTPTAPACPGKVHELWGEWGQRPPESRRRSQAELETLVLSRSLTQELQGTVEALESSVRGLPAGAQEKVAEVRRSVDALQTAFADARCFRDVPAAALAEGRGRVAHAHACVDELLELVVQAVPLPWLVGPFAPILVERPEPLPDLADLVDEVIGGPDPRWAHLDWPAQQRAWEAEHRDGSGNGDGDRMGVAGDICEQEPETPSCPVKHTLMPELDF
Target sequence (Q8WTS1 whole entry, looked up): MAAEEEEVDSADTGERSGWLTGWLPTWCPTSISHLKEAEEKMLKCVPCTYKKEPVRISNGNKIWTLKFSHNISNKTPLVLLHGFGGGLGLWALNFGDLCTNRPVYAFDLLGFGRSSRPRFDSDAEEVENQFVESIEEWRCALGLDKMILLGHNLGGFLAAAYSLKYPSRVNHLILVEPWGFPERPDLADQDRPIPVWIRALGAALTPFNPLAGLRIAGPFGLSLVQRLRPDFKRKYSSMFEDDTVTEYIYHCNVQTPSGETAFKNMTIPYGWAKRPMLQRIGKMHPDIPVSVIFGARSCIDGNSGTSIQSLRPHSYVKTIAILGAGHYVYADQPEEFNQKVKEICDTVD
Rad51 HR inh – blocks human Rad51 in homologous recombination; actives 0.085% (n = 200,000); inhibition, % at 10 µM; hRad51 DNA strand exchange, fluorescence dequenching; Q06609;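 active = inhibition above 40% at the single screening dose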;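 also: 0% = DMSO control wells and 100% = blanks with heterologous ssDNA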
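Material: Human Rad51 nucleoprotein filaments preassembled on unlabelled ssDNA | Also added: Labelled 47-mer dsDNA for strand exchange | Dosing: Single dose, 10 µM final compound | Schedule: 30-min compound preincubation and 15-min exchange, both room temperature | Technique: Fluorescence dequenching at 485/520 nm | Measure: Percent inhibition relative to plate controls and blanks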
TAG inh – reduces triacylglycerol accumulation in H9c2 cells; Nile Red lipid (TAG) fluorescence; cells loaded with 200 µM oleic acid; inhibition, % at 12.5 µM; actives 0.66% (n = 230,000); AID 651582;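 active = pattern-corrected inhibition of lipid staining of at least 50% with the nuclear-stain viability signal not falling by more than 50%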;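 also: 0% = DMSO wells and 100% = triacsin C control wells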
GAA850 FXN act – activators of GAA850 frataxin (FXN) promoter | HEK293 lucGAA850 FXN promoter luciferase reporter, 24 h; percent of 10 µM SAHA response | activation, % at 6 µM | actives 0.56% (n = 360,000) | AID 540364;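 active = activation above the average of all compounds screened plus 3 SD, cutoff fixed separately per campaign, cut at about 7.5% in these data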;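 also: 0% = DMSO wells and 100% = 10 µM SAHA wells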
HIF activator – HIF pathway transcriptional activation; U2OS HRE-luciferase reporter, luminescence; normalized: DMSO 0%, desferrioxamine 100%; activation, % at 7.5 µM (by protocol); actives 0.32% (n = 300,000);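 active = mean activation of at least 10% of the iron chelator positive control signal, with at least half of replicates also reaching 10%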
GAA30 counter – activates GAA30 frataxin promoter, counter-screen for GAA850 activators; shares compounds with GAA850 FXN act; HEK293 lucGAA30 FXN promoter luciferase, 24 h; DMSO = 0%, 5 µM ipriflavone = 100%; activation, % at 6 µM; actives 66% (n = 1,900); AID 588350;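 active = mean activation above the mean of solvent-only control wells plus 3 SD, cut at about 22% in these data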;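 also: counterscreen of GAA850 promoter hits where activity marks nonselective or luminescence artifacts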
FXN GAA850 conf – GAA850 FXN promoter activation confirmation | shares compounds with GAA850 FXN act | HEK293 lucGAA850 FXN promoter luciferase reporter, 24 h; 100% = activation by SAHA | activation, % at 6 µM | actives 86% (n = 1,900) | AID 588351;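 active = mean activation above a set limit taken from the primary screen, cut at about 8% in these data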;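 also: 0% = DMSO wells and 100% = 10 µM SAHA wells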
ABHD5 PLIN5 conf – ABHD5-PLIN5 interaction inhibition, confirmed | biochemical ABHD5-PLIN5 interaction, luminescence | inhibition, % at 4 µM | AID 651612 | actives 67% (n = 2,200) | shares compounds with ABHD5-PLIN5 inh; in the data active = inhibition above about 23%;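 also: 0% = DMSO vehicle wells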
HNF4 split-luc – active in HNF4 split-luciferase counter-screen for ABHD5-PLIN5 inhibitors | AID 651674 | inhibition, % at 4 µM | actives 77% (n = 2,200) | shares compounds with ABHD5-PLIN5 inh | HNF4 dimerization, luminescence, biochemical;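 active = mean inhibition across replicate wells exceeding the computed hit threshold, cut at about 13% in these data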;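 also: light from luciferase halves that rejoin when HNF4 fusion proteins dimerize; 0% = DMSO only wells and the 100% control is not given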
* = called active by the depositor; i = inactive; x = no result shown. Compounds with a hit are over-represented: about 1.9% of the library has one in this group of screens.

SMILES | Hsp70 act | ABHD5-PLIN5 inh | Rad51 HR inh | TAG inh | GAA850 FXN act | HIF activator | GAA30 counter | FXN GAA850 conf | ABHD5 PLIN5 conf | HNF4 split-luc
CC(=O)NCCc1ccc(C(=O)COC(=O)c2cc(C)oc2C)cc1 | x | -0.3 | x | -37.7 | 5.2 | x | x | x | x | x
CC(C)N(Cc1ccccc1)C(=O)CN1C(=O)NC2(CCOc3ccccc32)C1=O (stereo unspecified) | x | -3.8 | x | 11.4 | 1.5 | x | x | x | x | x
COc1ccc(/C=C(\NC(=O)c2ccccc2)C(=O)NCCN2CCOCC2)cc1 | x | 5.5 | x | x | -0.2 | 0.2 | x | x | x | x
COc1cc(/C=C/C(=O)c2ccc([N+](=O)[O-])o2)ccc1O | x | 27.4* | x | 115.6 | 12.2* | 2.7 | -115.0 | -28.4 | 95.7* | 94.2*
COCCN(C)Cc1nc(C(c2ccccc2)c2ccccc2)no1 | x | -9.6 | x | x | -1.2 | 0.3 | x | x | x | x
CCCN1C(=O)S/C(=C\c2ccc(N3CCOCC3)o2)C1=O | 0.0 | 74.5* | i | -25.2 | 9.8* | 2.5 | 94.5* | 29.4* | 53.9* | 108.7*
COC(=O)[C@]12CCCCC=C1N(CCC1=CCCCC1)C(=O)[C@H](CC(=O)NCCC(C)C)C2 | x | 14.9 | x | x | x | x | x | x | x | x
O=C(/C=C/c1ccccc1)/C=C/c1ccccc1 | 0.1 | 73.9* | 13.5 | x | 7.9* | 0.7 | 31.5* | 29.6* | 98.9* | 91.8*
CN(C)CCCn1c(SCC(=O)N2c3ccccc3Sc3ccccc32)nc2ccccc2c1=O | -0.5 | 18.5 | 1.8 | x | 1.6 | 0.1 | x | x | x | x
COc1ccc(OC)c(NC(=O)CN2C(=O)NC3(CCCc4ccccc43)C2=O)c1 (stereo unspecified) | x | 7.7 | x | 30.2 | 0.5 | x | x | x | x | x
Cc1oc(=O)c(NC(=O)c2ccc(Cl)cc2)cc1C(=O)c1ccccc1 | 0.1 | 46.4* | -1.4 | x | 12.2* | 2.4 | 7.1 | 8.9* | 10.9 | 95.0*
COCCN(CC(=O)Nc1cccc(C)c1C)C(=O)c1cc2c(s1)CCC2 | x | 4.1 | x | -10.7 | 0.5 | x | x | x | x | x
O=C(/C=C\c1ccc(-c2ccccc2)o1)c1ccccc1 | -0.3 | 38.0* | -3.6 | x | 11.7* | 1.7 | 67.4* | 27.1* | 67.5* | 90.3*
CC(=O)n1cc([C@H]2C=C(C(=O)N3CCN(Cc4ccc5c(c4)OCO5)CC3)O[C@@H](OCCCCO)C2)c2ccccc21 | -0.2 | 15.2 | 1.2 | 0.4 | -0.8 | 0.1 | x | x | x | x
CCN(CC)c1ccc(/C=C2/SC(=O)N(C(C)C)C2=O)o1 | 0.2 | 93.0* | i | x | 8.0* | 0.2 | 96.0* | 31.8* | 73.2* | 109.5*
CC1(C)Cc2c(c(-c3ccco3)nc3sc4c(NCCCO)ncnc4c23)CO1 | x | 32.8* | 10.3 | 22.5 | 7.7* | -0.4 | 9.3 | 14.4* | 20.4 | 23.0*
O=C(C#Cc1ccccc1)c1ccco1 | x | 38.9* | x | x | 12.5* | -4.1 | -115.7 | -34.8 | 53.6* | 107.2*
CC1(C(=O)NC2CCCC2)CCC(=O)N1CCc1c[nH]c2ccccc12 (stereo unspecified) | x | 3.7 | x | x | x | x | x | x | x | x
CC(=O)Oc1ccccc1C(=O)C=Cc1cccc([N+](=O)[O-])c1 | x | 98.8* | x | -0.9 | 16.8* | x | -50.5 | 22.0* | 103.7* | 108.6*
Cc1nc([N+](=O)[O-])c(Br)n1CC(=O)c1ccc2ccccc2c1 | -0.5 | 24.5* | 2.9 | 7.4 | 24.5* | 5.4 | 327.8* | 117.7* | 52.6* | 36.4*
CN(Cc1ccccc1)C(=O)CCSc1nc(-c2ccc3c(c2)OCO3)cc(C(F)(F)F)n1 | 0.1 | -5.3 | -2.9 | -11.8 | -2.6 | -0.2 | x | x | x | x
